Results on 11 molecules are retold here after ChEMBL document CHEMBL1136151, “Suzuki cross-coupling approaches to the synthesis of bioactive 3-substituted and 5-substituted-4-methoxy-6-methyl-2-pyrones” (Bioorg Med Chem Lett, 2003).

The subject of assay [1] is Fusarium oxysporum. In words: Percent growth of Fusarium oxysporum after 7 days of incubation. It is filed as functional. More on the design: concentration or dose not given beside the values. The essentials: (§1)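 Fungal plate assay: pyrone dissolved in absolute EtOH at 10mg/mL and pipetted 2 cm offset from the centre of the plate containing the organism. EtOH alone served as control. Growth is recorded as percentage of the organism after 72 h and after 7 days of incubation.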

For assay [2], the system named is Escherichia coli. In words: Antimicrobial activity against Escherichia coli was determined after 96 hours of incubation. It is filed as functional. The essentials: (§2)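 Disk diffusion: cellulose disks loaded with test compound and placed on bacterial plates, with an EtOH control disk. Incubation 96 h. Read-out is the radius (mm) of the inhibition zone.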
Assay [3] relates to Thanatephorus cucumeris. Put plainly: Percent growth of Rhizoctonia solani after 7 days of incubation. It is filed as functional. More on the design: concentration or dose not given beside the values. The essentials: as §1
Assay [4] deals with Candida albicans. Put plainly: Antimicrobial activity against Candida albicans was determined after 48 hours of incubation. It is filed as functional. The essentials: (§3)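 Disk diffusion on yeast plates: cellulose disks carrying test compound, with an EtOH control. Incubation 48 h. The inhibition zone radius is recorded in mm.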
The subject of assay [5] is Botrytis cinerea. In words: Percent growth of Botrytis cinerea after 72 hours of incubation. Also noted: concentration or dose not given beside the values. It is filed as functional. The essentials:
as §1

Assay [6] relates to Thanatephorus cucumeris. In words: Percent growth of Rhizoctonia solani after 72 hours of incubation. In kind it is functional. More on the design: concentration or dose not given beside the values. The essentials:
as §1

Assay [7] deals with Bacillus subtilis. Put plainly: Antimicrobial activity against Bacillus subtilis was determined after 96 hours of incubation. It is filed as functional. The essentials:
as §2

Assay [8] has as its system Globisporangium ultimum. In words: Percent growth of Pythium ultimum after 72 hours of incubation. More on the design: concentration or dose not given beside the values. It is filed as functional. The essentials:
as §1

The test system of assay [9] is Saccharomyces cerevisiae. In words: Antimicrobial activity against Saccharomyces cerevisiae was determined after 48 hours of incubation. In kind it is functional. The essentials:
as §3

For assay [10], the system named is Globisporangium ultimum. Put plainly: Percent growth of Pythium ultimum after 7 days of incubation. It is filed as functional. More on the design: concentration or dose not given beside the values. The essentials: as §1
Assay [11] concerns Schizosaccharomyces pombe. Put plainly: Antimicrobial activity against Schizosaccharomyces pombe was determined after 48 hours of incubation. It is filed as functional. The essentials:
as §3

For assay [12], the system named is Aspergillus niger. In words: Percent growth of Aspergillus niger after 72 hours of incubation. In kind it is functional. Also noted: concentration or dose not given beside the values. The essentials: as §1
The test system of assay [13] is Botrytis cinerea. In words: Percent growth of Botrytis cinerea after 7 days of incubation. In kind it is functional. More on the design: concentration or dose not given beside the values. The essentials: as §1
The subject of assay [14] is Staphylococcus aureus. Put plainly: Antimicrobial activity against Staphylococcus aureus was determined after 96 hours of incubation. It is filed as functional. The essentials: as §2
The test system of assay [15] is Globisporangium mamillatum. In words: Percent growth of Pythium mammillatum after 7 days of incubation. In kind it is functional. More on the design: concentration or dose not given beside the values. The essentials:
as §1

Assay [16] concerns Globisporangium mamillatum. Put plainly: Percent growth of Pythium mammillatum after 72 hours of incubation. In kind it is functional. Also noted: concentration or dose not given beside the values. The essentials: as §1
For assay [17], the system named is Aspergillus niger. Put plainly: Percent growth of Aspergillus niger after 7 days of incubation. It is filed as functional. Also noted: concentration or dose not given beside the values. The essentials:
as §1

For assay [18], the system named is Fusarium oxysporum. Put plainly: Percent growth of Fusarium oxysporum after 72 hours of incubation. Also noted: concentration or dose not given beside the values. It is filed as functional. The essentials: as §1
For assay [19], the system named is A2780. Put plainly: In vitro growth inhibitory activity against A2780 human ovarium carcinoma cell line was determined. In kind it is functional, cell-based. The essentials: (§4)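 Cell growth inhibition measured in cultured tumour cells by MTT assay. IC50 derived from the growth inhibition.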
Assay [20] relates to K562. In words: In vitro growth inhibitory activity against K562 human chronic myelogenous leukemia cell line was determined. It is filed as functional, cell-based. The essentials:
as §4

For assay [21], the system named is Globisporangium mamillatum. Put plainly: Percent growth of Pythium mammillatum after 7 days of incubation; NT=Not tested. It is filed as functional. The essentials:
as §1

Consider `CCCCC/C=C/c1cc(C)oc(=O)c1`, for which the Growth is 24% in [1]; 100% in assay [3]; 45% in assay [5]; 38% in assay [6]; 95% in [8]; 100% in [10]. Further, the Growth is recorded as 89% in assay [12]; 100% in assay [13]; 93% in assay [15]; 31% in assay [16]; 94% in assay [17]; 2% in assay [18]. Also, the Activity in assay [2] turned out to be 18 mm; in [4] it was 21 mm; in assay [7], 18 mm; in assay [9], 0 mm; in assay [11], 34 mm; in [14] it was 17 mm.

Consider `CCCCC/C=C/c1c(OC)cc(=O)oc1C`, for which the Growth in [1] came to 24%; in assay [3] it was 100%; in [5] it was 12%; in assay [6], 33%; in [8], 100%; in assay [10], 100%. Moreover, the Growth in assay [12] came out at 82%; in assay [13], 100%; in [15] it was 94%; in assay [16], 24%; in [17], 95%; in assay [18], 7%. Moreover, the Activity in assay [2] was 20 mm; in assay [4], 12 mm; in [7] it was 19 mm; in assay [9], 12 mm; in assay [11] it was 26 mm; in assay [14], 16 mm.

`CCCCC/C=C/c1c(OC)cc(C)oc1=O`: the Growth worked out at 56% in [1]; 100% in assay [3]; 53% in [5]; 47% in [6]; 61% in [8]; 75% in assay [10]. Moreover, the Growth is 90% in assay [12]; 100% in assay [13]; 100% in assay [15]; 42% in assay [16]; 95% in assay [17]; 11% in assay [18]. Moreover, the Activity in assay [2] is 0 mm; in assay [4] it was 0 mm; in assay [7] it was 20 mm; in assay [9], 0 mm; in [11] it was 0 mm; in [14], 0 mm.

What is called IC50 is the concentration at which inhibition is half-maximal. Take `CCCCCC/C=C/c1c(OC)cc(C)oc1=O`: the Growth is recorded as 60% in assay [1]; 100% in assay [3]; 60% in assay [5]; 53% in assay [6]; 100% in assay [8]; 100% in assay [10]. Moreover, the Growth in assay [12] was 89%; in assay [13], 100%; in assay [15], 100%; in [16], 25%; in assay [17] it was 95%; in assay [18], 11%. For the same molecule, the Activity worked out at 0 mm in assay [2]; 0 mm in [4]; 18 mm in [7]; 0 mm in assay [9]; 0 mm in assay [11]; 0 mm in assay [14]. Moreover, the IC50 in [19] came to 30.3 µM; in [20] it was 30.1 µM.

As to `CCCC/C=C/c1c(OC)cc(C)oc1=O`, the Growth in assay [1] stood at 48%; in assay [3], 100%; in [5], 51%; in assay [6] it was 43%; in assay [8], 37%; in assay [10], 57%. Further, the Growth in assay [12] worked out at 77%; in assay [13], 100%; in assay [15] it was 100%; in assay [16], 35%; in [17] it was 91%; in [18] it was 8%. Also, the Activity in assay [2] came to 20 mm; in assay [4], 0 mm; in assay [7] it was 19 mm; in assay [9], 0 mm; in [11], 0 mm; in assay [14], 21 mm.

Consider `CCCC/C=C/c1cc(C)oc(=O)c1`, for which the Growth in assay [1] turned out to be 25%; in assay [3] it was 100%; in [5], 44%; in [6] it was 36%; in assay [8], 96%; in [10] it was 100%. Moreover, the Growth in assay [12] turned out to be 92%; in assay [13] it was 100%; in assay [15], 100%; in assay [16], 30%; in assay [17], 95%; in assay [18], 2%. Further, the Activity in assay [2] is 18 mm; in assay [4], 24 mm; in [7], 18 mm; in assay [9], 0 mm; in assay [11] it was 40 mm; in assay [14], 0 mm.

`CCC/C=C/c1c(OC)cc(C)oc1=O`: the Growth in [1] was 48%; in assay [3] it was 100%; in assay [5], 56%; in [6] it was 44%; in assay [8], 67%; in assay [10], 80%. Besides, the Growth is on record as 93% in assay [12]; 100% in [13]; 100% in [15]; 43% in assay [16]; above 95% in assay [17]; 8% in assay [18]. For the same molecule, the Activity in [2] was found to be 21 mm; in assay [4] it was 0 mm; in assay [7], 18 mm; in assay [9] it was 0 mm; in [11], 13 mm; in assay [14], 0 mm.

Take `CCCCCC/C=C/c1c(OC)cc(=O)oc1C`: the Growth in assay [1] is 46%; in [3], 100%; in [5], 29%; in [6], 40%; in [8], 100%; in assay [10] it was 100%. Besides, the Growth turned out to be 90% in assay [21]; 90% in assay [12]; 94% in assay [13]; 22% in assay [16]; 93% in assay [17]; 10% in assay [18]. The Activity was 14 mm in assay [2]; 18 mm in [4]; 16 mm in [7]; 0 mm in assay [9]; 22 mm in [11]; 16 mm in [14]. Besides, the IC50 in [19] amounted to 26.9 µM; in assay [20], 33.3 µM.

Turning to `COc1cc(=O)oc(C)c1-c1ccc(C)cc1`, the Growth in assay [1] was 54%; in assay [3] it was 100%; in assay [5], 49%; in [6] it was 61%; in assay [21], 100%; in [12], above 90%. The Growth in assay [13] is given as 100%; in assay [17], above 95%; in assay [18], 10%. Also, the Activity in assay [2] is 6 mm; in assay [4], 0 mm; in assay [7] it was 8 mm; in [9] it was 0 mm; in assay [11], 20 mm; in assay [14], 0 mm.

In the case of `CCC/C=C/c1c(OC)cc(=O)oc1C`, the Growth in [1] came to 35%; in assay [3], 100%; in [5] it was 39%; in [6], 50%; in assay [8], 100%; in assay [10], 100%. Moreover, the Growth in [21] is on record as 100%; in assay [12], 82%; in assay [13], 100%; in assay [16], 43%; in assay [17], 90%; in [18] it was 8%. Also, the Activity in [2] amounted to 17 mm; in [4], 11 mm; in assay [7], 16 mm; in [9], 10 mm; in [11], 20 mm; in assay [14], 0 mm.

On to `CCCC/C=C/c1c(OC)cc(=O)oc1C`, for which the Growth in [1] is 35%; in assay [3], 93.4%; in assay [5] it was 33%; in assay [6], 41%; in assay [8], 100%; in assay [10] it was 100%. Moreover, the Growth is reported as 68% in assay [12]; 100% in assay [13]; 92% in [15]; 34% in assay [16]; above 95% in [17]; 7% in assay [18]. In addition, the Activity in assay [2] stood at 18 mm; in assay [4], 18 mm; in [7], 17 mm; in [9], 15 mm; in assay [11], 31 mm; in assay [14], 15 mm.
